Reference: ChEMBL document CHEMBL1152660, “Structural analogues of diosgenyl saponins: synthesis and anticancer activity” (Bioorg Med Chem, 2009)
Calls of active or inactive are those of the source. No cut-off for these calls is given here.

Assays:
HeLa (human) = assay: Cytotoxicity against human HeLa cells after 72 hrs by MTT assay
MCF7 (human) = assay: Cytotoxicity against human MCF7 cells after 72 hrs by MTT assay; conditions: MCF7, 72 h
HeLa = assay: Cytotoxicity against human HeLa cells at 50 uM after 72 hrs by MTT assay; format: functional, cell-based
Outline: (§1)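 The MTT proliferation assay used MCF-7 or HeLa cells at 2000 per well in DMEM with 10% FBS at 37 °C and 5% CO2, with a 3-day exposure to DMSO-dissolved analogues diluted in medium. Compounds were tested up to the top concentration. A490 at that concentration is reported as percent of the absorbance of untreated cells.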

MCF7 = assay: Cytotoxicity against human MCF7 cells at 50 uM after 72 hrs by MTT assay; format: functional
Outline: as §1

Row | Structure (SMILES) | IC50 (HeLa (human)) [µM] | IC50 (MCF7 (human)) [µM] | Activity (HeLa) | Activity (MCF7) [%]
1 | C[C@@H]1CC[C@@]2(OC1)O[C@H]1C[C@H]3[C@@H]4CC=C5C[C@@H](O[C@@H]6O[C@H](CO)[C@@H](O)[C@H](O)[C@H]6NC(=O)c6ccccc6)CC[C@]5(C)[C@H]4CC[C@]3(C)[C@H]1[C@@H]2C | 18 | 19.4 | – | –
2 | C[C@@H]1CC[C@@]2(OC1)O[C@H]1C[C@H]3[C@@H]4CC=C5C[C@@H](O[C@@H]6O[C@H](CO)[C@@H](O[C@@H]7O[C@@H](C)[C@H](O)[C@@H](O)[C@H]7O)[C@H](O)[C@H]6NC(=O)c6ccccc6)CC[C@]5(C)[C@H]4CC[C@]3(C)[C@H]1[C@@H]2C | – | > 50 | inactive | 68
3 | C[C@@H]1CC[C@@]2(OC1)O[C@H]1C[C@H]3[C@@H]4CC=C5C[C@@H](O[C@@H]6O[C@H](CO)[C@@H](O[C@@H]7O[C@@H](C)[C@H](O)[C@@H](O)[C@H]7O)[C@H](O)[C@H]6NC(=O)c6cccc([N+](=O)[O-])c6)CC[C@]5(C)[C@H]4CC[C@]3(C)[C@H]1[C@@H]2C | 39.4 | 22.8 | – | –
4 | C[C@@H]1CC[C@@]2(OC1)O[C@H]1C[C@H]3[C@@H]4CC=C5C[C@@H](O[C@@H]6O[C@H](CO)[C@@H](O)[C@H](O)[C@H]6NC(=O)CCCCC6CCSS6)CC[C@]5(C)[C@H]4CC[C@]3(C)[C@H]1[C@@H]2C (stereo partly drawn) [ALPHA LIPOYL] | 7.3 | 6.9 | – | –
5 | C[C@@H]1CC[C@@]2(OC1)O[C@H]1C[C@H]3[C@@H]4CC=C5C[C@@H](O[C@@H]6O[C@H](CO)[C@@H](O)[C@H](O)[C@H]6NC(=O)c6cc([N+](=O)[O-])cc([N+](=O)[O-])c6)CC[C@]5(C)[C@H]4CC[C@]3(C)[C@H]1[C@@H]2C | 21 | 18.7 | – | –
6 | C[C@@H]1CC[C@@]2(OC1)O[C@H]1C[C@H]3[C@@H]4CC=C5C[C@@H](O[C@@H]6O[C@H](CO)[C@@H](O)[C@H](O)[C@H]6NC(=O)c6cccc([N+](=O)[O-])c6)CC[C@]5(C)[C@H]4CC[C@]3(C)[C@H]1[C@@H]2C | 16.1 | 13.6 | – | –
7 | COc1cccc2c1C(=O)c1c(O)c3c(c(O)c1C2=O)C[C@@](O)(C(=O)CO)C[C@@H]3O[C@H]1C[C@H](N)[C@H](O)[C@H](C)O1 [DOXORUBICIN] | 1.03 | 0.73 | – | –
8 | C[C@@H]1CC[C@@]2(OC1)O[C@H]1C[C@H]3[C@@H]4CC=C5C[C@@H](O[C@@H]6O[C@H](CO)[C@@H](O[C@@H]7O[C@@H](C)[C@H](O)[C@@H](O)[C@H]7O)[C@H](O)[C@H]6NC(=O)c6cc([N+](=O)[O-])cc([N+](=O)[O-])c6)CC[C@]5(C)[C@H]4CC[C@]3(C)[C@H]1[C@@H]2C | – | 39.5 | inactive | –
9 | C[C@@H]1CC[C@@]2(OC1)O[C@H]1C[C@H]3[C@@H]4CC=C5C[C@@H](O[C@@H]6O[C@H](CO)[C@@H](O[C@@H]7O[C@@H](C)[C@H](O)[C@@H](O)[C@H]7O)[C@H](O)[C@H]6NC(=O)CCCCC6CCSS6)CC[C@]5(C)[C@H]4CC[C@]3(C)[C@H]1[C@@H]2C (mixture of isomers) | 39.9 | 18.8 | – | –
